We go through 18 compounds from ChEMBL document CHEMBL6071151, “Discovery of Inhibitors Targeting Protein-Protein Interaction between Bacterial RNA Polymerase and NusG as Novel Antimicrobials” (J Med Chem, 2024).

Format in all cases: functional
One test has as its system Escherichia coli. Description: Antimicrobial activity against Escherichia coli ATCC 25922 assessed as reduction in microbial growth measured after 20 hrs by CLSI based broth microdilution method. Summed up:
(§1)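 Broth microdilution per CLSI in cation-adjusted Mueller-Hinton broth. Two-fold serial dilutions from 256 to 0.25 μg/mL, inoculum about 5 × 10⁵ CFU/mL. Read after 20 h at 37 °C. MIC is the lowest concentration with no visible growth. Run in duplicate.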
(In general: In broth dilution the organism is exposed to a series of concentrations in liquid medium.)

The test system of a further test is Enterobacter cloacae. Description: Antimicrobial activity against Enterobacter cloacae ATCC 13047 assessed as reduction in microbial growth measured after 20 hrs by CLSI based broth microdilution method. Summed up: as §1
Test [1] relates to Staphylococcus aureus. Nature of the test: Antimicrobial activity against Staphylococcus aureus ATCC 25923 assessed as reduction in microbial growth measured after 20 hrs by CLSI based broth microdilution method. The gist of the method:
as §1

A further test relates to Streptococcus pneumoniae. Nature of the test: Antimicrobial activity against Streptococcus pneumoniae ATCC 49619 assessed as reduction in microbial growth measured after 20 hrs by CLSI based broth microdilution method.
In test [2] the test system is Staphylococcus aureus. Description: Antimicrobial activity against Staphylococcus aureus ATCC 29213 assessed as reduction in microbial growth measured after 20 hrs by CLSI based broth microdilution method. Summed up: as §1
For a further test, the system named is Enterococcus faecalis. Description: Antimicrobial activity against Enterococcus faecalis ATCC 19433 assessed as reduction in microbial growth measured after 20 hrs by CLSI based broth microdilution method. Summed up: as §1
The subject of the next test is Acinetobacter baumannii. Nature of the test: Antimicrobial activity against Acinetobacter baumannii ATCC 19606 assessed as reduction in microbial growth measured after 20 hrs by CLSI based broth microdilution method. The gist of the method:
as §1

The subject of the next test is Pseudomonas aeruginosa. Nature of the test: Antimicrobial activity against Pseudomonas aeruginosa ATCC 27853 assessed as reduction in microbial growth measured after 20 hrs by CLSI based broth microdilution method. Summed up:
as §1

A further test deals with Klebsiella pneumoniae. Description: Antimicrobial activity against Klebsiella pneumoniae ATCC 700603 assessed as reduction in microbial growth measured after 20 hrs by CLSI based broth microdilution method. Summed up:
as §1

As usually defined, the MIC is the lowest concentration that inhibits growth of the organism. For the compound `O=[N+]([O-])c1ccc(OCC(O)CNCCNc2cc(C(F)(F)F)ccn2)cc1` (configuration not stated), the MIC is > 256 µg/mL with Escherichia coli; 256 µg/mL in the test on Enterobacter cloacae; 128 µg/mL in the test on Staphylococcus aureus [1]; 64 µg/mL in the test on Streptococcus pneumoniae; 128 µg/mL in the test on Staphylococcus aureus [2]; 128 µg/mL in the test on Enterococcus faecalis. The MIC in the test with Acinetobacter baumannii, in the test with Pseudomonas aeruginosa and with Klebsiella pneumoniae was > 256 µg/mL throughout.

As for `OC(CNCCNc1ccc(C(F)(F)F)cn1)CNc1ccc(C(F)(F)F)cc1` (configuration not stated), the MIC in the test on Escherichia coli is 64 µg/mL; in the test with Enterobacter cloacae, 64 µg/mL; in the test on Staphylococcus aureus [1], 32 µg/mL; with Streptococcus pneumoniae, 16 µg/mL; in the test on Staphylococcus aureus [2] it was 32 µg/mL; in the test on Enterococcus faecalis it was 16 µg/mL. Moreover, the values for the MIC with Acinetobacter baumannii, with Pseudomonas aeruginosa and in the test with Klebsiella pneumoniae were 32 µg/mL, > 256 µg/mL and > 256 µg/mL, respectively.

In the case of `OC(CNCCNc1cccc(C(F)(F)F)c1)COc1ccc(C(F)(F)F)cc1` (configuration not stated), the MIC with Escherichia coli, in the test on Enterobacter cloacae, in the test on Staphylococcus aureus [1], in the test with Streptococcus pneumoniae, with Staphylococcus aureus [2] and in the test with Enterococcus faecalis was > 256 µg/mL each time. Besides, the MIC with Acinetobacter baumannii, in the test on Pseudomonas aeruginosa and with Klebsiella pneumoniae was > 256 µg/mL throughout.

Take `COc1ccc(OCC(O)CNCCNc2nccc(C(F)(F)F)n2)cc1` (configuration not stated): the MIC in the test on Escherichia coli was > 256 µg/mL; in the test on Enterobacter cloacae, > 256 µg/mL; with Staphylococcus aureus [1], > 256 µg/mL; in the test with Streptococcus pneumoniae, 256 µg/mL; with Staphylococcus aureus [2], > 256 µg/mL; in the test on Enterococcus faecalis, > 256 µg/mL. Further, the MIC with Acinetobacter baumannii, with Pseudomonas aeruginosa and in the test with Klebsiella pneumoniae was > 256 µg/mL throughout.

For the compound `OC(CNCCNc1ccc(-c2ccccc2)cc1)COc1ccc(C(F)(F)F)cc1` (configuration not stated), the MIC in the test with Escherichia coli, in the test with Enterobacter cloacae, with Staphylococcus aureus [1], in the test with Streptococcus pneumoniae, with Staphylococcus aureus [2] and with Enterococcus faecalis was > 256 µg/mL throughout. In addition, the MIC with Acinetobacter baumannii, in the test on Pseudomonas aeruginosa and in the test on Klebsiella pneumoniae was > 256 µg/mL throughout.

With `OC(CNCCNc1nccc(C(F)(F)F)n1)COc1ccc(F)c(F)c1` (configuration not stated), the MIC in the test on Escherichia coli is 128 µg/mL; with Enterobacter cloacae, 256 µg/mL; with Staphylococcus aureus [1], 256 µg/mL; with Streptococcus pneumoniae, 64 µg/mL; in the test with Staphylococcus aureus [2] it was 256 µg/mL; in the test with Enterococcus faecalis it was 256 µg/mL. The minimum inhibitory concentration (MIC) in the test with Acinetobacter baumannii was 256 µg/mL; with Pseudomonas aeruginosa it was > 256 µg/mL; in the test on Klebsiella pneumoniae it was > 256 µg/mL.

Regarding `O=[N+]([O-])c1ccc(OCC(O)CNCCNc2ncccn2)cc1` (configuration not stated), the MIC in the test on Escherichia coli, in the test with Enterobacter cloacae, in the test on Staphylococcus aureus [1], in the test with Streptococcus pneumoniae, in the test with Staphylococcus aureus [2] and with Enterococcus faecalis was > 256 µg/mL in each case. Also, the MIC in the test with Acinetobacter baumannii, in the test with Pseudomonas aeruginosa and in the test on Klebsiella pneumoniae was > 256 µg/mL throughout.

For `OC(CNCCNc1ccc(C(F)(F)F)cn1)COCc1ccc(C(F)(F)F)cc1` (configuration not stated), the MIC was 128 µg/mL in the test with Escherichia coli; 128 µg/mL with Enterobacter cloacae; 32 µg/mL in the test on Staphylococcus aureus [1]; 16 µg/mL in the test on Streptococcus pneumoniae; 32 µg/mL in the test with Staphylococcus aureus [2]; 32 µg/mL in the test on Enterococcus faecalis. The MIC in the test on Acinetobacter baumannii was 64 µg/mL; in the test on Pseudomonas aeruginosa it was > 256 µg/mL; in the test with Klebsiella pneumoniae, > 256 µg/mL.

On to `OC(CNCCNc1ccc(C(F)(F)F)cn1)COc1ccc(C(F)(F)F)cc1` (configuration not stated), for which the MIC is 64 µg/mL in the test with Escherichia coli; > 256 µg/mL with Enterobacter cloacae; 64 µg/mL in the test with Staphylococcus aureus [1]; 16 µg/mL with Streptococcus pneumoniae; 32 µg/mL in the test with Staphylococcus aureus [2]; 64 µg/mL in the test on Enterococcus faecalis. Further, the MIC is 64 µg/mL with Acinetobacter baumannii, > 256 µg/mL with Pseudomonas aeruginosa and > 256 µg/mL in the test with Klebsiella pneumoniae.

`O=[N+]([O-])c1ccc(OCC(O)CNCCNc2ccc(C(F)(F)F)cn2)cc1` (configuration not stated): the MIC in the test on Escherichia coli stood at 128 µg/mL; in the test with Enterobacter cloacae, 128 µg/mL; in the test on Staphylococcus aureus [1], 32 µg/mL; in the test on Streptococcus pneumoniae it was 64 µg/mL; with Staphylococcus aureus [2], 32 µg/mL; in the test with Enterococcus faecalis, 128 µg/mL. Moreover, the MIC with Acinetobacter baumannii is 128 µg/mL; with Pseudomonas aeruginosa, > 256 µg/mL; with Klebsiella pneumoniae, > 256 µg/mL.

Turning to `OC(CNCCNc1nccc(C(F)(F)F)n1)COc1ccc(C(F)(F)F)cc1` (configuration not stated), the MIC in the test with Escherichia coli was > 256 µg/mL; in the test on Enterobacter cloacae, > 256 µg/mL; in the test on Staphylococcus aureus [1] it was 64 µg/mL; in the test on Streptococcus pneumoniae, 32 µg/mL; with Staphylococcus aureus [2], 64 µg/mL; in the test on Enterococcus faecalis, 64 µg/mL. Also, the MIC with Acinetobacter baumannii was 128 µg/mL; in the test on Pseudomonas aeruginosa it was > 256 µg/mL; with Klebsiella pneumoniae, > 256 µg/mL.

Consider `N#Cc1ccc(OCC(O)CNCCNc2ccccc2C(F)(F)F)cc1` (configuration not stated), for which the MIC with Escherichia coli was > 256 µg/mL; with Enterobacter cloacae, > 256 µg/mL; with Staphylococcus aureus [1] it was > 256 µg/mL; with Streptococcus pneumoniae it was 128 µg/mL; in the test with Staphylococcus aureus [2], 128 µg/mL; in the test with Enterococcus faecalis, > 256 µg/mL. For the same compound, the MIC in the test on Acinetobacter baumannii, in the test on Pseudomonas aeruginosa and with Klebsiella pneumoniae was > 256 µg/mL throughout.

With `OC(CNCCSc1ccccc1C(F)(F)F)COc1ccc(C(F)(F)F)cc1` (configuration not stated), the MIC worked out at 16 µg/mL in the test on Escherichia coli; 128 µg/mL with Enterobacter cloacae; 16 µg/mL in the test with Staphylococcus aureus [1]; 4 µg/mL with Streptococcus pneumoniae; 8 µg/mL in the test with Staphylococcus aureus [2]; 8 µg/mL in the test on Enterococcus faecalis. Besides, the figures for the MIC in the test with Acinetobacter baumannii, in the test on Pseudomonas aeruginosa and in the test with Klebsiella pneumoniae were 32 µg/mL, > 256 µg/mL and > 256 µg/mL, respectively.

`OC(CNCCNc1nccc(C(F)(F)F)n1)COc1ccccc1` (configuration not stated): the MIC is > 256 µg/mL in the test on Escherichia coli; > 256 µg/mL in the test with Enterobacter cloacae; > 256 µg/mL with Staphylococcus aureus [1]; 128 µg/mL in the test on Streptococcus pneumoniae; > 256 µg/mL with Staphylococcus aureus [2]; > 256 µg/mL with Enterococcus faecalis. Also, the MIC in the test with Acinetobacter baumannii, with Pseudomonas aeruginosa and with Klebsiella pneumoniae was > 256 µg/mL each time.

Turning to `OC(CNCCNc1ccc(C(F)(F)F)cn1)COCc1ccccc1C(F)(F)F` (configuration not stated), the MIC with Escherichia coli came to 128 µg/mL; in the test on Enterobacter cloacae, 128 µg/mL; with Staphylococcus aureus [1], 64 µg/mL; with Streptococcus pneumoniae it was 64 µg/mL; with Staphylococcus aureus [2], 64 µg/mL; in the test on Enterococcus faecalis, 128 µg/mL. Further, the figures for the MIC in the test with Acinetobacter baumannii, with Pseudomonas aeruginosa and with Klebsiella pneumoniae were 128 µg/mL, > 256 µg/mL and > 256 µg/mL, respectively.

Regarding `COC(=O)c1ccc(OCC(O)CNCCNc2nccc(C(F)(F)F)n2)cc1` (configuration not stated), the MIC in the test on Escherichia coli was > 256 µg/mL; with Enterobacter cloacae it was > 256 µg/mL; in the test with Staphylococcus aureus [1], > 256 µg/mL; in the test on Streptococcus pneumoniae, 256 µg/mL; in the test with Staphylococcus aureus [2], > 256 µg/mL; in the test on Enterococcus faecalis, > 256 µg/mL. The MIC in the test on Acinetobacter baumannii, in the test with Pseudomonas aeruginosa and in the test on Klebsiella pneumoniae was > 256 µg/mL in each case.

As to `O=[N+]([O-])c1ccc(OCC(O)CNCCNc2ccc(F)cn2)cc1` (configuration not stated), the MIC with Escherichia coli, with Enterobacter cloacae, with Staphylococcus aureus [1], with Streptococcus pneumoniae, in the test on Staphylococcus aureus [2] and with Enterococcus faecalis was > 256 µg/mL in each case. Besides, the MIC in the test with Acinetobacter baumannii, with Pseudomonas aeruginosa and with Klebsiella pneumoniae was > 256 µg/mL each time.

As to `OC(CNCCNc1ccccc1C(F)(F)F)COc1cccc(C(F)(F)F)c1` (configuration not stated), the MIC with Escherichia coli was found to be 32 µg/mL; with Enterobacter cloacae, 32 µg/mL; with Staphylococcus aureus [1] it was 32 µg/mL; with Streptococcus pneumoniae, 16 µg/mL; with Staphylococcus aureus [2] it was 32 µg/mL; in the test with Enterococcus faecalis it was 16 µg/mL. Also, the MIC in the test with Acinetobacter baumannii is 32 µg/mL; with Pseudomonas aeruginosa it was > 256 µg/mL; with Klebsiella pneumoniae, > 256 µg/mL.
